Laboratory results reported in ChEMBL document CHEMBL4689842, “EUbOPEN Chemogenomics Library wave 1” (2021).

What was measured:
Format in all cases: toxicity, cell-based
[1] = test system: HEK-293T; test: Incucyte cell viability with HEK293T; details: human, 10 µM, compound concentration 10 uM; also: filed as whole numbers so only -1 and 0 and 1 occur
[2] = test system: Fibroblast; test: Incucyte cell viability with human fibroblast; details: 10 µM, compound concentration 10 uM; also: filed as whole numbers so only -1 and 0 and 1 occur
[3] = test system: HEK-293T; test: Multiplex assay against HEK293T; details: human;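 as to Population Tubulin-Different-Phenotype (%): share of the cells with healthy nuclei that show this phenotype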
How it was run: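 Tubulin, mitochondrial-mass and membrane-permeability phenotypes are per cents of healthy-nucleus cells. Cells were gated by CellPathfinder machine learning into Hoechst high-intensity objects or normal cells, normal cells into healthy, pyknosed or fragmented nuclei, and pyknosed cells into mitotic or apoptotic. Before that, live cells stained at seeding with Hoechst33342, BioTracker Green Microtubule Cytoskeleton Dye, MitoTracker Red and Annexin V Alexa Fluor 680 were imaged on a CQ1 microscope at 37°C and 5% CO2 after compound addition.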

[4] = 6 h, replicate number 1, timepoint 6 hours
[5] = 12 h, replicate number 1, timepoint 12 hours
[6] = 18 h, replicate number 1, timepoint 18 hours
[7] = 24 h, replicate number 1, timepoint 24 hours
[8] = 12 h, 1 µM, compound concentration 1 uM, replicate 1
[9] = 12 h, 1 µM, compound concentration 1 uM, replicate 2
[10] = 12 h, 10 µM, compound concentration 10 uM, replicate 1
[11] = 12 h, 10 µM, compound concentration 10 uM, replicate 2
[12] = 24 h, 1 µM, compound concentration 1 uM, replicate 1
[13] = 24 h, 1 µM, compound concentration 1 uM, replicate 2
[14] = 24 h, 10 µM, compound concentration 10 uM, replicate 1
[15] = 24 h, 10 µM, compound concentration 10 uM, replicate 2
[16] = 48 h, 1 µM, compound concentration 1 uM, replicate 1
[17] = 48 h, 1 µM, compound concentration 1 uM, replicate 2
[18] = 48 h, 10 µM, compound concentration 10 uM, replicate 1
[19] = 48 h, 10 µM, compound concentration 10 uM, replicate 2

`CCCCCNC(=N)N/N=C/c1c[nH]c2ccc(OC)cc12.O=C(O)/C=C\C(=O)O` [TEGASEROD MALEATE] was tested, and the “Growth Rate” value ([1]; 0 h, replicate number 2, timepoint 0 hours) was 1, the “Growth Rate” value [1, 4] was 0 and the “Growth Rate” value [1, 5] was 0. The “Growth Rate” value [1, 6] was 0, the “Growth Rate” value [1, 7] was 0 and the “Growth Rate” value [2, 4] was 0. For the same compound, the “Growth Rate” value [2, 5] was 0, the “Growth Rate” value [2, 6] was 0 and the “Growth Rate” value [2, 7] was 0. The “Population Apoptotic (%)” value [3, 8] was 45%, the “Population Fragmented Nuclei (%)” value [3, 8] was 20% and the “Population Healthy Nuclei (%)” value [3, 8] was 42%. The “Population Hoechst High Intensity Objects (%)” value [3, 8] was 16%, the “Population Membrane Permeable-Phenotype (%)” value [3, 8] was 4% and the “Population Mitochondria Different-Phenotype (%)” value [3, 8] was 88%. For the same compound, the “Population Mitotic Cells (%)” value [3, 8] was 54%, the “Population Normal (%)” value [3, 8] was 83% and the “Population Pyknosed Nuclei (%)” value [3, 8] was 36%. The “Population Tubulin-Different-Phenotype (%)” value [3, 8] was 52%, the “Total Cell Count” value [3, 8] was 192 and the “Population Apoptotic (%)” value [3, 9] was 24%. For the same compound, the “Population Fragmented Nuclei (%)” value [3, 9] was 4%, the “Population Healthy Nuclei (%)” value [3, 9] was 35% and the “Population Hoechst High Intensity Objects (%)” value [3, 9] was 1%. The “Population Membrane Permeable-Phenotype (%)” value [3, 9] was 9%, the “Population Mitochondria Different-Phenotype (%)” value [3, 9] was 50% and the “Population Mitotic Cells (%)” value [3, 9] was 75%. The “Population Normal (%)” value [3, 9] was 98%, the “Population Pyknosed Nuclei (%)” value [3, 9] was 59% and the “Population Tubulin-Different-Phenotype (%)” value [3, 9] was 48%. The “Total Cell Count” value [3, 9] was 204, the “Population Apoptotic (%)” value [3, 10] was 51% and the “Population Fragmented Nuclei (%)” value [3, 10] was 27%. The “Population Healthy Nuclei (%)” value [3, 10] was 0%, the “Population Hoechst High Intensity Objects (%)” value [3, 10] was 27% and the “Population Membrane Permeable-Phenotype (%)” value [3, 10] was 0%. The “Population Mitochondria Different-Phenotype (%)” value [3, 10] was 0%, the “Population Mitotic Cells (%)” value [3, 10] was 48% and the “Population Normal (%)” value [3, 10] was 72%. For the same compound, the “Population Pyknosed Nuclei (%)” value [3, 10] was 72%, the “Population Tubulin-Different-Phenotype (%)” value [3, 10] was 0% and the “Total Cell Count” value [3, 10] was 295. The “Population Apoptotic (%)” value [3, 11] was 96%, the “Population Fragmented Nuclei (%)” value [3, 11] was 15% and the “Population Healthy Nuclei (%)” value [3, 11] was 3%. For the same compound, the “Population Hoechst High Intensity Objects (%)” value [3, 11] was 29%, the “Population Mitotic Cells (%)” value [3, 11] was 3% and the “Population Normal (%)” value [3, 11] was 70%. The “Population Pyknosed Nuclei (%)” value [3, 11] was 81%, the “Population Tubulin-Different-Phenotype (%)” value [3, 11] was 100% and the “Total Cell Count” value [3, 11] was 93. For the same compound, the “Population Apoptotic (%)” value [3, 12] was 46%, the “Population Fragmented Nuclei (%)” value [3, 12] was 15% and the “Population Healthy Nuclei (%)” value [3, 12] was 60%. The “Population Hoechst High Intensity Objects (%)” value [3, 12] was 13%, the “Population Membrane Permeable-Phenotype (%)” value [3, 12] was 1% and the “Population Mitochondria Different-Phenotype (%)” value [3, 12] was 83%. For the same compound, the “Population Mitotic Cells (%)” value [3, 12] was 53%, the “Population Normal (%)” value [3, 12] was 86% and the “Population Pyknosed Nuclei (%)” value [3, 12] was 23%. For the same compound, the “Population Tubulin-Different-Phenotype (%)” value [3, 12] was 46%, the “Total Cell Count” value [3, 12] was 196 and the “Population Apoptotic (%)” value [3, 13] was 24%. The “Population Fragmented Nuclei (%)” value [3, 13] was 4%, the “Population Healthy Nuclei (%)” value [3, 13] was 54% and the “Population Hoechst High Intensity Objects (%)” value [3, 13] was 3%. For the same compound, the “Population Membrane Permeable-Phenotype (%)” value [3, 13] was 7%, the “Population Mitochondria Different-Phenotype (%)” value [3, 13] was 46% and the “Population Mitotic Cells (%)” value [3, 13] was 75%. For the same compound, the “Population Normal (%)” value [3, 13] was 96%, the “Population Pyknosed Nuclei (%)” value [3, 13] was 40% and the “Population Tubulin-Different-Phenotype (%)” value [3, 13] was 43%. The “Total Cell Count” value [3, 13] was 260, the “Population Apoptotic (%)” value [3, 14] was 54% and the “Population Fragmented Nuclei (%)” value [3, 14] was 31%. For the same compound, the “Population Healthy Nuclei (%)” value [3, 14] was 0%, the “Population Hoechst High Intensity Objects (%)” value [3, 14] was 35% and the “Population Membrane Permeable-Phenotype (%)” value [3, 14] was 100%. For the same compound, the “Population Mitochondria Different-Phenotype (%)” value [3, 14] was 100%, the “Population Mitotic Cells (%)” value [3, 14] was 45% and the “Population Normal (%)” value [3, 14] was 64%. For the same compound, the “Population Pyknosed Nuclei (%)” value [3, 14] was 68%, the “Population Tubulin-Different-Phenotype (%)” value [3, 14] was 0% and the “Total Cell Count” value [3, 14] was 288. The “Population Apoptotic (%)” value [3, 15] was 97%, the “Population Fragmented Nuclei (%)” value [3, 15] was 25% and the “Population Healthy Nuclei (%)” value [3, 15] was 27%. For the same compound, the “Population Hoechst High Intensity Objects (%)” value [3, 15] was 13%, the “Population Membrane Permeable-Phenotype (%)” value [3, 15] was 23% and the “Population Mitochondria Different-Phenotype (%)” value [3, 15] was 9%. The “Population Mitotic Cells (%)” value [3, 15] was 2%, the “Population Normal (%)” value [3, 15] was 86% and the “Population Pyknosed Nuclei (%)” value [3, 15] was 46%. For the same compound, the “Population Tubulin-Different-Phenotype (%)” value [3, 15] was 85%, the “Total Cell Count” value [3, 15] was 89 and the “Population Fragmented Nuclei (%)” value [3, 16] was 9%. For the same compound, the “Population Healthy Nuclei (%)” value [3, 16] was 77%, the “Population Hoechst High Intensity Objects (%)” value [3, 16] was 8% and the “Population Membrane Permeable-Phenotype (%)” value [3, 16] was 0%. The “Population Mitochondria Different-Phenotype (%)” value [3, 16] was 38%, the “Population Normal (%)” value [3, 16] was 91% and the “Population Pyknosed Nuclei (%)” value [3, 16] was 12%. For the same compound, the “Population Tubulin-Different-Phenotype (%)” value [3, 16] was 30%, the “Total Cell Count” value [3, 16] was 290 and the “Population Apoptotic (%)” value [3, 17] was 33%. For the same compound, the “Population Fragmented Nuclei (%)” value [3, 17] was 7%, the “Population Healthy Nuclei (%)” value [3, 17] was 78% and the “Population Hoechst High Intensity Objects (%)” value [3, 17] was 4%. For the same compound, the “Population Membrane Permeable-Phenotype (%)” value [3, 17] was 5%, the “Population Mitochondria Different-Phenotype (%)” value [3, 17] was 21% and the “Population Mitotic Cells (%)” value [3, 17] was 66%. For the same compound, the “Population Normal (%)” value [3, 17] was 95%, the “Population Pyknosed Nuclei (%)” value [3, 17] was 14% and the “Population Tubulin-Different-Phenotype (%)” value [3, 17] was 42%. For the same compound, the “Total Cell Count” value [3, 17] was 411, the “Population Apoptotic (%)” value [3, 18] was 58% and the “Population Fragmented Nuclei (%)” value [3, 18] was 36%. For the same compound, the “Population Healthy Nuclei (%)” value [3, 18] was 0%, the “Population Hoechst High Intensity Objects (%)” value [3, 18] was 31% and the “Population Membrane Permeable-Phenotype (%)” value [3, 18] was 0%. For the same compound, the “Population Mitochondria Different-Phenotype (%)” value [3, 18] was 0%, the “Population Mitotic Cells (%)” value [3, 18] was 41% and the “Population Normal (%)” value [3, 18] was 68%. For the same compound, the “Population Pyknosed Nuclei (%)” value [3, 18] was 63%, the “Population Tubulin-Different-Phenotype (%)” value [3, 18] was 0% and the “Total Cell Count” value [3, 18] was 277. The “Population Apoptotic (%)” value [3, 19] was 100%, the “Population Fragmented Nuclei (%)” value [3, 19] was 32% and the “Population Healthy Nuclei (%)” value [3, 19] was 47%. For the same compound, the “Population Hoechst High Intensity Objects (%)” value [3, 19] was 6%, the “Population Membrane Permeable-Phenotype (%)” value [3, 19] was 17% and the “Population Mitochondria Different-Phenotype (%)” value [3, 19] was 28%. For the same compound, the “Population Mitotic Cells (%)” value [3, 19] was 0%, the “Population Normal (%)” value [3, 19] was 93% and the “Population Pyknosed Nuclei (%)” value [3, 19] was 20%. The “Population Tubulin-Different-Phenotype (%)” value [3, 19] was 65% and the “Total Cell Count” value [3, 19] was 79.
